Measurements gathered from unrelated publications.
Protocols differ between the studies behind these lines.
Target: Serine/threonine-protein kinase WNK4 (WNK4, Homo sapiens, UniProt Q96J92)

C=CC(=O)N1CCC(C(=O)NCC(=O)N2CCN(c3nc(-c4cnc(N)nc4C(F)F)nc(N4CCOCC4)n3)CC2)CC1  remaining binding (binding; competition with immobilised ligand; 1 µM): 92%
CN(C)CC#Cc1ccc(OCCCc2sc(N3CCc4cccc(C(=O)Nc5nc6ccccc6s5)c4C3)nc2C(=O)O)c(F)c1  remaining binding (cell-free assay; competition with immobilised ligand; 1 µM): 81%
FC(F)(F)Oc1cccc(-c2cnc3ccc(-c4ccncc4)nn23)c1  remaining binding (binding; competition with immobilised ligand; 5 µM): 100%
CC(=O)c1c(NS(C)(=O)=O)c2cc(-c3ccc(Cl)cc3)c(-c3ccc(Cl)cc3Cl)nc2n(C)c1=O  remaining binding (cell-free assay; competition with immobilised ligand; 1 µM): 96%
COc1ccnn2ncc(-c3ccnc(N(C)C)n3)c12  remaining binding (binding; 1 µM): 100%
O=C(NCC1CCOCC1)c1n[nH]cc1NC(=O)c1c(F)cccc1F  remaining binding (binding; competition with immobilised ligand; 1 µM): 86%
Cc1nc(Cc2cccc(C(F)(F)F)c2)sc1-c1ccc(C(N)=O)nc1  remaining binding (cell-free assay; competition with immobilised ligand; 1 µM): 100%
COc1cnc(Nc2cccc(S(N)(=O)=O)c2)nc1N1CCN(c2ccccc2)CC1  remaining binding (binding; competition with immobilised ligand; 1 µM): 82%
O=C(NCCCN1CCOCC1)c1ccc(Nc2ncc(Cl)c(-c3ccc(Cl)s3)n2)cc1  remaining binding (binding; competition with immobilised ligand; 1 µM): 99%
N[C@@H]1CCN(c2nccc(-c3cnn4ncccc34)n2)C1  remaining binding (binding; 1 µM): 100%
COc1cccc(CNC(=O)c2nc3scc(COCc4ccc(C(=O)O)cc4)c3c(=O)[nH]2)c1  remaining binding (cell-free assay; competition with immobilised ligand; 1 µM): 100%
CN(c1nccc(-c2cnn3ncccc23)n1)C1CC1  remaining binding (binding; 1 µM): 100%
Nc1ncc2c(n1)-c1c([nH]c3ccc(C#CC4CC4)cc13)CCCC2  remaining binding (binding; competition with immobilised ligand; 1 µM): 79%
CN(C)c1nccc(-c2cnn3ncccc23)n1  remaining binding (binding; 1 µM): 59%
Cc1cnc(Nc2ccc(C(=O)N3CCC(N4CCCC4)CC3)cc2)nc1-c1cc2ccccc2s1  remaining binding (binding; competition with immobilised ligand; 1 µM): 73%
O=C(Nc1cccnn1)N1CC(C/C=C/c2cncc(Oc3ccc(C(F)(F)F)cn3)n2)C1  remaining binding (cell-free assay; competition with immobilised ligand; 1 µM): 0%
c1cncc(-c2cccc(Nc3nccc(NC4CCCCC4)n3)c2)c1  remaining binding (binding; competition with immobilised ligand; 10 µM): 100%
CN(C)c1ncc(F)c(-c2cnn3ncccc23)n1  remaining binding (binding; 1 µM): 91%
Cc1nc(N2CC[C@@H](O)C2)ncc1-c1cc(C(F)(F)F)cc2[nH]ncc12  remaining binding (binding; competition with immobilised ligand; 1 µM): 95%
C[C@@H]1CCN(c2nccc(-c3cnn4ncccc34)n2)C1  remaining binding (binding; 1 µM): 100%
O=C(c1ccc(Nc2ncc(Cl)c(-c3ccc(Cl)s3)n2)cc1)N1CCC(N2CCCC2)CC1  remaining binding (binding; competition with immobilised ligand; 1 µM): 100%
